Blank lines part the entries; values can stand above or below the compound they belong to.
Tests used:
[1] = biological target: T1, PGAM2 (Homo sapiens, UniProt P15259); assay: MIDAS protein-metabolite interaction screen; assay type: binding; settings: significant PMI Q < 0.01
T1 sequence (P15259 1-253): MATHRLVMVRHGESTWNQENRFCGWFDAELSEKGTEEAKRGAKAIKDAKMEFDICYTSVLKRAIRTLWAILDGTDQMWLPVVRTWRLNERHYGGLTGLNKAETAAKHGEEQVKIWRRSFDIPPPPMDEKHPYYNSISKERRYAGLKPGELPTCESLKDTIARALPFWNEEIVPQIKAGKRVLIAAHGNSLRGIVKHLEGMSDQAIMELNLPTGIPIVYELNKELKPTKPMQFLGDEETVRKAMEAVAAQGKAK
Outline: (§1)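 Purified protein is separated from a defined metabolite library by a semipermeable dialysis membrane that passes metabolites but not protein, then incubated to relative equilibrium. Protein is denatured and removed. Metabolites in both chambers are quantified by flow injection analysis–MS, with methods optimized for each pool. The between-chamber fold change is normalized and corrected for nonspecific interactions.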

[2] = biological target: T2, LDHA (Homo sapiens, UniProt P00338); assay: LDH enzyme activity assay; assay type: biochemical; settings: for inhibition of LDHA enzyme activity: in vitro; for IC50: LDHA enzyme activity, acyl-CoAs
Outline: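 LDH isoform activity measured in vitro with test metabolites (adenosine nucleotides, CoA and acyl-CoAs) over a concentration range. IC50 is derived from the inhibition curves. Mode of inhibition is assessed against NAD and lactate.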

[3] = biological target: ENO1 (Homo sapiens, UniProt P06733); assay: Differential scanning fluorimetry; assay type: binding; settings: DSF, ENO1
[4] = biological target: ENO2 (Homo sapiens, UniProt P09104); assay: Differential scanning fluorimetry; assay type: binding; settings: DSF, ENO2
[5] = biological target: GAPDH (Homo sapiens, UniProt P04406); assay: MIDAS protein-metabolite interaction screen; assay type: binding; settings: significant PMI Q < 0.01
[6] = biological target: T3, Sestrin2 (Homo sapiens, UniProt P58004); assay: MIDAS protein-metabolite interaction screen; assay type: binding; settings: significant PMI Q < 0.01
T3 sequence (P58004 1-480): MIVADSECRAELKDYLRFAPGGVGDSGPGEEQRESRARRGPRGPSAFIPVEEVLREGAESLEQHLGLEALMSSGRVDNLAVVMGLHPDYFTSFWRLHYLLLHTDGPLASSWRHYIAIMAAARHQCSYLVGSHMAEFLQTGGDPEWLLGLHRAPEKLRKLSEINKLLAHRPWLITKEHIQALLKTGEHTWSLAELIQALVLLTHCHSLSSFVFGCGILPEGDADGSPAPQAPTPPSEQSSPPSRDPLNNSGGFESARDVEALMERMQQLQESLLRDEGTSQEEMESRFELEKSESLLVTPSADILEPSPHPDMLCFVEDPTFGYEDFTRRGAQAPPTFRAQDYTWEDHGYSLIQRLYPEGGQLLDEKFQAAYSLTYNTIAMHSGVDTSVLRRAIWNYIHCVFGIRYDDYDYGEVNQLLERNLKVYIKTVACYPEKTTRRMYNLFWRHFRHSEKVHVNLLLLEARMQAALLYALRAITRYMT
Outline: as §1

[7] = biological target: LDHB (Homo sapiens, UniProt P07195); assay: MIDAS protein-metabolite interaction screen; assay type: binding; settings: significant PMI Q < 0.01
Outline: as §1

[8] = biological target: T2, LDHA; assay: MIDAS protein-metabolite interaction screen; assay type: binding; settings: significant PMI Q < 0.01
Outline: as §1

Sequence of ENO2 (P09104 whole entry): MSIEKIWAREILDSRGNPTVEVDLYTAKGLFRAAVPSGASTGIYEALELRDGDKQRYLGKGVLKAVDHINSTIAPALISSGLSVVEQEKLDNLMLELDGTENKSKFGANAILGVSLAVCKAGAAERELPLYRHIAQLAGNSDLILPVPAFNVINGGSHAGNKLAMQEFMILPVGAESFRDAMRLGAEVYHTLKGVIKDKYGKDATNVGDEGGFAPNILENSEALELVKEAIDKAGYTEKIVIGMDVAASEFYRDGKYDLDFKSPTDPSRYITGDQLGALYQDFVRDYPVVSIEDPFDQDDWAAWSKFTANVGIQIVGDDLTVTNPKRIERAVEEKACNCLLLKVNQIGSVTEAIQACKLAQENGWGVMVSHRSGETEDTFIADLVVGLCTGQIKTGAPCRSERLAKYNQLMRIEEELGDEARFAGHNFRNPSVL
Sequence of GAPDH (P04406 whole entry): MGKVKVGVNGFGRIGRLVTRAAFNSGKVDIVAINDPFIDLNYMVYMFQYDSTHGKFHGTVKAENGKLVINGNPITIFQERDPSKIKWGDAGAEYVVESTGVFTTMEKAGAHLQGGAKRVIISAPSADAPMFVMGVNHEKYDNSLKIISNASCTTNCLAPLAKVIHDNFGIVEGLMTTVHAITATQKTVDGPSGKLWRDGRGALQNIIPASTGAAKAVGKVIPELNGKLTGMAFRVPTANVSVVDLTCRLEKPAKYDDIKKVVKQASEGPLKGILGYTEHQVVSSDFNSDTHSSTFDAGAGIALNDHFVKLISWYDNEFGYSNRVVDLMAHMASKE
Sequence of ENO1 (P06733 whole entry): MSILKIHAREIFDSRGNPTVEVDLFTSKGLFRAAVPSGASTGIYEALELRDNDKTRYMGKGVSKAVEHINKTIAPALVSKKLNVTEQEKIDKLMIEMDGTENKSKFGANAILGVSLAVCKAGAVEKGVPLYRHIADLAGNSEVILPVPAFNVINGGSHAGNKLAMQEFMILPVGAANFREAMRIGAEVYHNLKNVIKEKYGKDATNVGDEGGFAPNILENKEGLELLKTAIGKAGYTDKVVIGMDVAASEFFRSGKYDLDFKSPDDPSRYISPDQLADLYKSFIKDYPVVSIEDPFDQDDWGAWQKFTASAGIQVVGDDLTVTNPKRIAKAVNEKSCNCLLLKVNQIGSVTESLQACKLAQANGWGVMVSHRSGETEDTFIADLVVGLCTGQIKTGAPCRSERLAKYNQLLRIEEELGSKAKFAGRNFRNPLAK
Sequence of LDHB (P07195 whole entry): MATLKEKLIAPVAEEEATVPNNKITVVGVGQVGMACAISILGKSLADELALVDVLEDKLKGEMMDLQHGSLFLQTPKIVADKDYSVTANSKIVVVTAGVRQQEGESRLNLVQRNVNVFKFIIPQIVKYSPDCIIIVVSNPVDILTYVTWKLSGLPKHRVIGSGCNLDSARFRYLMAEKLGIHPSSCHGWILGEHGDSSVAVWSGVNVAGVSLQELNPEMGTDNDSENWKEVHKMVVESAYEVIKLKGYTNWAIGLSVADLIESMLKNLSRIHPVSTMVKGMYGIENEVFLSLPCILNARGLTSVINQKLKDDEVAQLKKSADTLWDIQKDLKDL

MIDAS protein-metabolite interaction [1]: interacted
Compound: CCCCCC(=O)OCC(COP(=O)(O)OC1C(O)C(OP(=O)(O)O)C(OP(=O)(O)O)C(OP(=O)(O)O)C1O)OC(=O)CCCCC (centres unmarked) [PIP3, phosphatidylinositol-3,4,5-trisphosphate C-6]

inhibition of LDHA enzyme activity [2]: Neither
Compound: CC(C)(COP(=O)(O)OP(=O)(O)OC[C@H]1O[C@@H](n2cnc3c(N)ncnc32)[C@H](O)[C@@H]1OP(=O)(O)O)[C@@H](O)C(=O)NCCC(=O)NCCS [CoA, coenzyme A]

thermal stabilization of protein upon ligand binding [3]: not
thermal stabilization of protein upon ligand binding [4]: not
Compound: N[C@@H](CO)C(=O)O [serine]

MIDAS protein-metabolite interaction [5]: interacted
Compound: CC(C)(CO[P@@](=O)(O)O[P@@](=O)(O)OC[C@H]1O[C@@H](n2cnc3c(N)ncnc32)[C@H](O)[C@@H]1OP(=O)(O)O)[C@@H](O)C(=O)NCCC(=O)NCCSC(=O)CC(=O)O [malonyl-coenzyme A]

MIDAS protein-metabolite interaction [5]: interacted
Compound: CC(O)(CC(=O)O)CC(=O)SCCNC(=O)CCNC(=O)[C@H](O)C(C)(C)COP(=O)(O)OP(=O)(O)OC[C@H]1O[C@@H](n2cnc3c(N)ncnc32)[C@H](O)[C@@H]1OP(=O)(O)O (some centres unmarked) [HMG-CoA, 3-hydroxy-3-methylglutaryl-CoA]

MIDAS protein-metabolite interaction [6]: most enriched interactors
Compound: CC(C)C[C@H](N)C(=O)O [leucine]

Compound: CN(CC(=O)O)C(=N)NP(=O)(O)O [creatine-phosphate]
MIDAS protein-metabolite interaction [5]: interacted

IC50 [2]: > 100 µM
Compound: CCCCCCCCCCCC(=O)SCCNC(=O)CCNC(=O)[C@H](O)C(C)(C)COP(=O)(O)OP(=O)(O)OC[C@H]1O[C@@H](n2cnc3c(N)ncnc32)[C@H](O)[C@@H]1OP(=O)(O)O [C12:0-CoA, lauroyl-CoA]

thermal stabilization of protein upon ligand binding [3]: not
thermal stabilization of protein upon ligand binding [4]: not
Compound: phosphate

IC50 [2]: ~1 µM
Compound: CCCCCCCC/C=C\CCCCCCCC(=O)SCCNC(=O)CCNC(=O)[C@H](O)C(C)(C)COP(=O)(O)OP(=O)(O)OC[C@H]1O[C@@H](n2cnc3c(N)ncnc32)[C@H](O)[C@@H]1OP(=O)(O)O [C18:1-CoA, oleoyl-CoA]

MIDAS protein-metabolite interaction [6]: most enriched interactors
Compound: CSCC[C@H](N)C(=O)O [methionine]

IC50 [2]: ~1 µM
Compound: CCCCCCCCCCCCCCCCCCCC(=O)SCCNC(=O)CCNC(=O)[C@H](O)C(C)(C)COP(=O)(O)OP(=O)(O)OC[C@H]1O[C@@H](n2cnc3c(N)ncnc32)[C@H](O)[C@@H]1OP(=O)(O)O [C20:0-CoA, arachidoyl-CoA]

inhibition of LDHA enzyme activity [2]: inhibited
Compound: CCCCCCCCCCCCCCC(C)(C)C(=O)SCCNC(=O)CCNC(=O)C(O)C(C)(C)COP(=O)(O)OP(=O)(O)OCC1OC(n2cnc3c(N)ncnc32)C(O)C1OP(=O)(O)O (centres unmarked) [DiMePal-CoA, reference compound]

MIDAS protein-metabolite interaction [7]: interactions
MIDAS protein-metabolite interaction [8]: interactions
Compound: NC(=O)C1=CN([C@@H]2O[C@H](COP(=O)(O)OP(=O)(O)OC[C@H]3O[C@@H](n4cnc5c(N)ncnc54)[C@H](O)[C@@H]3O)[C@@H](O)[C@H]2O)C=CC1 [NADH]

thermal stabilization of protein upon ligand binding [3]: not
thermal stabilization of protein upon ligand binding [4]: not
Compound: N[C@@H](Cc1ccc(OP(=O)(O)O)cc1)C(=O)O [phosphotyrosine]

MIDAS protein-metabolite interaction [7]: interactions
MIDAS protein-metabolite interaction [8]: interactions
Compound: NC(=O)c1ccc[n+]([C@@H]2O[C@H](COP(=O)([O-])O)[C@@H](O)[C@H]2O)c1 [nicotinamide mononucleotide]

Kd ([3]; read-out: apparent dissociation constant (Kd app)): 298 µM
Kd ([4]; read-out: apparent dissociation constant (KD app)): 289 µM
Compound: O=C(O)[C@@H](CO)OP(=O)(O)O [2PG, 2-phosphoglycerate]

Compound: Nc1ncnc2c1ncn2[C@@H]1O[C@@H]2COP(=O)(O)O[C@H]2[C@H]1O [cAMP, cyclic adenosine monophosphate]
MIDAS protein-metabolite interaction [5]: interacted

MIDAS protein-metabolite interaction [1]: interacted
Compound: CCCCCC(=O)OCC(COP(=O)(O)OC1C(O)C(O)C(OP(=O)(O)O)C(OP(=O)(O)O)C1O)OC(=O)CCCCC (centres unmarked) [PIP2, phosphatidylinositol-4,5-bisphosphate C-6]

MIDAS protein-metabolite interaction [6]: most enriched interactors
Compound: CC[C@H](C)[C@H](N)C(=O)O [isoleucine]

Source: publication PMC10262665 (Science (New York, N.Y.), 2023)
